Molecules are shown by their SMILES.

The subject of data set [1] is Mus musculus. The experiment in a line: Anticonvulsant activity in albino mouse assessed as protection against subcutaneous metrazol-induced seizures at 100 mg/kg, po administered 60 mins prior challenge measured over 20 mins. The class given is functional. In a few lines:
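Adult albino mice (20–25 g, both sexes), groups of six, dosed orally with 100 mg/kg; a separate group of six serves as control. Pentylenetetrazole 85 mg/kg given s.c. 60 min after dosing. Each mouse is watched alone for 20 min for tonic-clonic convulsions lasting at least 5 s. Mice without generalized convulsions count as protected; result is % protection.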

The subject of data set [2] is Mus musculus. The experiment in a line: Anticonvulsant activity in albino mouse assessed as protection against maximal electroshock-induced seizures measuring mean convulsion threshold at 100 mg/kg, po after 60 mins. The class given is functional. In a few lines: (§1)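 Adult albino mice (20–25 g, both sexes), groups of six, dosed orally with compound suspended in 1% Tween 80; vehicle controls. 60 min later, ear-electrode current ramped from 1 mA in 0.1 mA/0.2 s steps at 50 Hz until tonic hind-limb extension. Read-out is mean maximal tolerated current (mA), reported as mean ± S.E. of 5–6 animals. One-way ANOVA with Tukey post test versus control.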

Data set [3] deals with Mus musculus. Put plainly: Neurotoxicity in albino mouse assessed as neurological deficit at 100 mg/kg, ip measured after 1 hr for period of 300 seconds by rotarod test. The class given is toxicity, organism-based. More on the design: dose 100 mg/kg, route intraperitoneal. As to conditions: in vivo. In a few lines:
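Rotarod at 6 rpm with a 3 cm rod. Male albino mice get two training sessions of 10 and 15 min first. Compound given i.p. at 100 mg/kg in 1% Tween 80, groups of six; vehicle-treated controls. Mice are retested 1 h later. Result is % of mice unable to stay on the rod for 300 s.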

Data set [4] relates to Mus musculus. Put plainly: Anticonvulsant activity in albino mouse assessed as protection against maximal electroshock-induced seizures measuring mean convulsion threshold at 30 mg/kg, po after 60 mins. The class given is functional. In outline: as §1

Take `CCNc1nnc(CN2C(=O)NC(c3ccccc3)(c3ccccc3)C2=O)s1`: the Activity in data set [1] is 60%; in data set [2] it was 5 mA.

For the compound `O=C1NC(c2ccccc2)(c2ccccc2)C(=O)N1Cc1nnc(S)n1-c1ccccc1`, the Activity in data set [1] is 40%; in data set [2] it was 6.6 mA; in data set [3], 33.33%.

Consider `COc1ccc(NC(=S)NNC(=O)CN2C(=O)NC(c3ccccc3)(c3ccccc3)C2=O)cc1`, for which the results for the Activity in data set [1], in data set [2] and in data set [3] were 80%, 4 mA and 16.67%, respectively.

With `O=C1NC(=O)C(c2ccccc2)(c2ccccc2)N1` [PHENYTOIN], the Activity is listed as 80% in data set [1] and 7.25 mA in data set [2].

For the compound `O=C(CN1C(=O)NC(c2ccccc2)(c2ccccc2)C1=O)NNC(=S)Nc1ccc(Cl)cc1`, the values for the Activity in data set [1] and in data set [2] were 0% and 5.4 mA, respectively.

Turning to `COc1ccc(-n2c(S)nnc2CN2C(=O)NC(c3ccccc3)(c3ccccc3)C2=O)cc1`, the values for the Activity in data set [1], in data set [2] and in data set [3] were 40%, 6.6 mA and 50%, respectively.

Take `O=C1NC(c2ccccc2)(c2ccccc2)C(=O)N1Cc1nnc(S)o1`: the Activity in data set [1] was 80%; in data set [2], 5.5 mA; in data set [3] it was 40%.

As to `O=C1NC(c2ccccc2)(c2ccccc2)C(=O)N1Cc1nnc(Nc2ccccc2)s1`, the Activity is recorded as 60% in data set [1] and 5 mA in data set [2].

For the compound `O=C1NC(c2ccccc2)(c2ccccc2)C(=O)N1Cc1nnc(Nc2ccc(Cl)cc2)s1`, the Activity in data set [1] was 0%; in data set [2], 4.25 mA.

As to `COc1ccc(Nc2nnc(CN3C(=O)NC(c4ccccc4)(c4ccccc4)C3=O)s2)cc1`, the Activity turned out to be 20% in data set [1] and 4 mA in data set [2].

Take `O=C(CN1C(=O)NC(c2ccccc2)(c2ccccc2)C1=O)NNC(=S)Nc1ccccc1`: the Activity in data set [1] came to 50%; in data set [2] it was 8.4 mA; in data set [3], 0%; in data set [4] it was 6.143 mA.

`CCn1c(S)nnc1CN1C(=O)NC(c2ccccc2)(c2ccccc2)C1=O`: the Activity in data set [1] is recorded as 40%; in data set [2] it was 5.8 mA.

In the case of `CCNC(=S)NNC(=O)CN1C(=O)NC(c2ccccc2)(c2ccccc2)C1=O`, the Activity came out at 40% in data set [1] and 5.2 mA in data set [2].

In the case of `Cc1ccc(-n2c(S)nnc2CN2C(=O)NC(c3ccccc3)(c3ccccc3)C2=O)cc1`, the Activity in data set [1] was determined as 20%; in data set [2] it was 6.6 mA.

Consider `Cc1ccc(Nc2nnc(CN3C(=O)NC(c4ccccc4)(c4ccccc4)C3=O)s2)cc1`, for which the results for the Activity in data set [1] and in data set [2] were 40% and 5.2 mA, respectively.

With `Cc1ccc(NC(=S)NNC(=O)CN2C(=O)NC(c3ccccc3)(c3ccccc3)C2=O)cc1`, the Activity in data set [1] is 60%; in data set [2], 5.8 mA.

For `O=C1NC(c2ccccc2)(c2ccccc2)C(=O)N1Cc1nnc(S)n1-c1ccc(Cl)cc1`, the results for the Activity in data set [1] and in data set [2] were 40% and 6.2 mA, respectively.

The record behind these values is ChEMBL document CHEMBL2311369, “Synthesis and anticonvulsant activity of new phenytoin derivatives” (Eur J Med Chem, 2013).
